Assays:
Leishmania infantum [1] = assay: Antimicrobial activity against Leishmania infantum promastigotes assessed as increase in hypodiploid cell formation after 24 hrs by flow cytometry; type: functional, organism-based
Outline: (§1)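 Exponentially growing L. infantum promastigotes (2 × 10^6/ml, strain M/CAN/ES/96/BCN150 MON-1) exposed 24 h to increasing drug concentrations; DNA content analysed by flow cytometry, scoring percentage of hypodiploid cells as DNA degradation.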

Leishmania infantum [2] = assay: Antimicrobial activity against Leishmania infantum promastigotes assessed as increase in DNA degradation after 24 hrs by flow cytometry; type: functional, organism-based; outline: as §1
Leishmania infantum [3] = assay: Antimicrobial activity against Leishmania infantum promastigotes; type: functional; conditions: read-out: LD50 (the source's name)
Outline: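 L. infantum promastigotes (M/CAN/ES/96/BCN150 MON-1), exponentially growing at 2 × 10^6 parasites/ml, incubated 24 h with increasing drug concentrations; stained with 5 µM propidium iodide and dead (PI-positive) parasites counted by flow cytometry; 50% lethal dose estimated from concentration–response fit.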

Leishmania infantum [4] = assay: Induction of apoptosis in Leishmania infantum promastigotes cells harboring with plasmid pX63 carrying Bcl-XL gene at 40 uM after 24 hrs by TUNEL assay; type: functional
Outline: (§2)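 Wild-type promastigotes or those transfected with empty pX63, pX63-bcl-XL (HA-tagged) or pX63-hrk (FLAG-tagged) left untreated or exposed to 40 µM drug for 24 h; DNA nicks labelled by TUNEL, imaged by confocal microscopy with PI and DIC; percentage TUNEL-positive cells from image analysis, mean ± SD, n = 3.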

Leishmania infantum [5] = assay: Induction of apoptosis in wild-type Leishmania infantum promastigotes cells at 40 uM after 24 hrs by TUNEL assay; type: functional; outline: as §2
Leishmania infantum [6] = assay: Induction of apoptosis in Leishmania infantum promastigotes cells harboring with plasmid pX63 carrying Hrk gene at 40 uM after 24 hrs by TUNEL assay; type: functional; outline: as §2
Leishmania infantum [7] = assay: Induction of apoptosis in Leishmania infantum promastigotes cells harboring pX63 expression vector at 40 uM after 24 hrs by TUNEL assay; type: functional; outline: as §2

SMILES	Activity (Leishmania infantum [1])	Activity (Leishmania infantum [2])	LC50 (Leishmania infantum [3]) [µM]	Activity (Leishmania infantum [4]) [%]	Activity (Leishmania infantum [5]) [%]	Activity (Leishmania infantum [6]) [%]	Activity (Leishmania infantum [7]) [%]
CCCCCCCCCCCCCCCCOP(=O)([O-])OCC[N+](C)(C)C [MILTEFOSINE]	Dose-dependent effect	Dose-dependent effect	47	–	–	–	–
CCCCCCCCCCCCCCCCCCOCC(COP(=O)([O-])OCC[N+](C)(C)C)OC (stereo not given) [EDELFOSINE]	Dose-dependent effect	Dose-dependent effect	27	26.7	42.5	92.5	47.4

From ChEMBL document CHEMBL1275508, “Edelfosine induces an apoptotic process in Leishmania infantum that is regulated by the ectopic expression of Bcl-XL and Hrk” (2008)
